Measured values: ChEMBL document CHEMBL1287773, “4-aryl piperazine and piperidine amides as novel mGluR5 positive allosteric modulators” (Bioorg Med Chem Lett, 2010)

Legend:
[1] = target: Metabotropic glutamate receptor 5 (Homo sapiens, UniProt P41594); assay: Positive allosteric modulation of human mGluR5 expressed in HEK293 cells assessed as Ca2+ influx by FLIPR assay; format: functional, cell-based
Summary of the method: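 HEK293 cells stably expressing human mGluR5 d isoform, plated the day before at 25,000 cells/well in DMEM with 10% dialyzed FBS. Loaded 1 h at 37 °C with 4.3 uM Fluo-4 AM in HBSS/20 mM HEPES/1 mM probenecid, pH 7.4, then washed. Eleven-concentration series added, agonist read 1 min; after 15 min, EC20 L-glutamate (final 200-300 nM) added, Ca2+ read 1 min.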

[2] = Intrinsic clearance in human liver microsome assessed as per mg of protein; format: ADME; conditions: liver microsomes
[3] = target: Metabotropic glutamate receptor 5 (Rattus norvegicus) (UniProt P31424); assay: Displacement of [3H]-MPEP from rat mGluR5
[4] = Clearance in rat plasma; format: ADME, organism-based
[5] = Half life in dog; format: ADME, organism-based, Canis lupus familiaris; conditions: in vivo
[6] = Half life in rat; format: ADME, organism-based; conditions: in vivo
[7] = Clearance in dog plasma; format: ADME, organism-based, Canis lupus familiaris
[8] = Ratio of drug level in brain to plasma in rat; format: ADME, organism-based; conditions: brain and plasma, read-out: BPR
[9] = Oral bioavailability in rat; format: ADME, organism-based; conditions: in vivo
[10] = Volume of distribution in rat; format: ADME, organism-based; conditions: in vivo
[11] = Oral bioavailability in dog; format: ADME, organism-based, Canis lupus familiaris; conditions: in vivo
[12] = Volume of distribution in dog; format: ADME, organism-based, Canis lupus familiaris; conditions: in vivo

Chain of Metabotropic glutamate receptor 5 (P41594 whole entry, canonical isoform): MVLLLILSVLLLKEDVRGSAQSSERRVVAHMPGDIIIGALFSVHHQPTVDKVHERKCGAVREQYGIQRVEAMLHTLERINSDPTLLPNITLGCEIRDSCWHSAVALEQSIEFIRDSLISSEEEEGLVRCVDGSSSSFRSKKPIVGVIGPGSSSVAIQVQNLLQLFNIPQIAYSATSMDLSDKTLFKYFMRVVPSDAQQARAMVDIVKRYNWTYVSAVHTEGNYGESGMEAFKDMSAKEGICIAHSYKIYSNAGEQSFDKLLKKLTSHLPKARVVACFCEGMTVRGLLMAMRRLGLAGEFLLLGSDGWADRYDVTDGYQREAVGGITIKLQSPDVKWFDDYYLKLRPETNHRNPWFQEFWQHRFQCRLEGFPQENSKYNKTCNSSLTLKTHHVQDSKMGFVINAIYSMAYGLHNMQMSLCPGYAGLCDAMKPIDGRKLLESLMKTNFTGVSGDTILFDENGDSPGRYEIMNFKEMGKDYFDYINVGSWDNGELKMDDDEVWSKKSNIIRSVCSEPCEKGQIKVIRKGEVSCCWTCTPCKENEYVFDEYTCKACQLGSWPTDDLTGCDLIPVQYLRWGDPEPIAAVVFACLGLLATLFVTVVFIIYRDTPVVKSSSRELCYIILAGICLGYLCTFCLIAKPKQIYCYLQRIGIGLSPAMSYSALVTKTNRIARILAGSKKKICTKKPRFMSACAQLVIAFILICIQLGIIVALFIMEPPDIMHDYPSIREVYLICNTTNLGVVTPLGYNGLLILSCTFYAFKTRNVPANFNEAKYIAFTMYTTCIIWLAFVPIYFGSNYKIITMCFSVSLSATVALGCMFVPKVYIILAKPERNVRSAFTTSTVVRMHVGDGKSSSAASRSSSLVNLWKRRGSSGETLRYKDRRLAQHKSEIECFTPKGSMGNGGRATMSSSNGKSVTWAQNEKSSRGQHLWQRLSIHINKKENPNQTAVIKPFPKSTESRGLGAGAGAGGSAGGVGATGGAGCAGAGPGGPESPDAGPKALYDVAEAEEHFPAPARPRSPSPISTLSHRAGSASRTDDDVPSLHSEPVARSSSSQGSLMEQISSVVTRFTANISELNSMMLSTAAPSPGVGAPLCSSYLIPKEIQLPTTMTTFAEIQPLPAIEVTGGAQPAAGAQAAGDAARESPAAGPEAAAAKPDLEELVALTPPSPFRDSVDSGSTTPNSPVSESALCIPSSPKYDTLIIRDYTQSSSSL
Chain of Metabotropic glutamate receptor 5 (Rattus norvegicus) (P31424 whole entry, looked up): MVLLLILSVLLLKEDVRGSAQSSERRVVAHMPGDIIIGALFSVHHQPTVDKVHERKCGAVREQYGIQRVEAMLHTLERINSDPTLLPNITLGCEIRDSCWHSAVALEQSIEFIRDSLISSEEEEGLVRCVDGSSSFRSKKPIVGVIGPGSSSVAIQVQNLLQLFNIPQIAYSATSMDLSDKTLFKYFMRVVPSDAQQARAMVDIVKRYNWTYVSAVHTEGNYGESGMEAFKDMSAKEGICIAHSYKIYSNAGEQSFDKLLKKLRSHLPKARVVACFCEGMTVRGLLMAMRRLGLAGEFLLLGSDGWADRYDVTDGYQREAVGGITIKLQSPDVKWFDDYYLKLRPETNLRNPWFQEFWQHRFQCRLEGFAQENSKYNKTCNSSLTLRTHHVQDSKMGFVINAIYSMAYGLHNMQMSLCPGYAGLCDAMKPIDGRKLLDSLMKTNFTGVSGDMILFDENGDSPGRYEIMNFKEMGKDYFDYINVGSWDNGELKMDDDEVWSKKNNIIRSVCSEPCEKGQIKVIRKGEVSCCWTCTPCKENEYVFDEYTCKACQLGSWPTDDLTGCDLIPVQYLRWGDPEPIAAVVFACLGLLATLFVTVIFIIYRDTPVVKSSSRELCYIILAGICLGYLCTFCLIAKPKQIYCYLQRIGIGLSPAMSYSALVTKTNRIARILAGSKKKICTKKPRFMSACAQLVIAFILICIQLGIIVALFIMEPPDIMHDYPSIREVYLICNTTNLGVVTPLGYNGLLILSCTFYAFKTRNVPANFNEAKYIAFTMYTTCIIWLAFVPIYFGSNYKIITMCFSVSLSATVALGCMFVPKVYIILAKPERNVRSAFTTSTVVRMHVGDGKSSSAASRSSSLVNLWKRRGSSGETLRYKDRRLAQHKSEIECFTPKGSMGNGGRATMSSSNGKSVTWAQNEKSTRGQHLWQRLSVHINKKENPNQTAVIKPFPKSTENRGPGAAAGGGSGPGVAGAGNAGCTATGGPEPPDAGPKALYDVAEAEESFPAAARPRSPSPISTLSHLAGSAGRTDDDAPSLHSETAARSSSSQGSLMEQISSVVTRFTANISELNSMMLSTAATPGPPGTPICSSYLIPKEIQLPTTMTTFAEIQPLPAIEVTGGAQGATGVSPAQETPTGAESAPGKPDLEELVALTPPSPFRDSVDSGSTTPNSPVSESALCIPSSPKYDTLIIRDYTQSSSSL

Row | Compound | EC50 [1] [nM] | microsomal CLint [2] [µL/min/mg] | further results
1 | O=C(COCc1ccncc1)N1CCN(c2ccc(F)cc2Cl)CC1 | 550 | 29 | Ki [3]: 2370 nM; clearance [4]: 55 mL/min/kg; half-life [5]: 2.9 h; half-life [6]: 7.3 h; clearance [7]: 38.5 mL/min/kg; Kp [8]: 4.6; bioavailability [9]: 41%; Vd [10]: 4.8 L/kg; bioavailability [11]: 37%; Vd [12]: 3.2 L/kg
2 | O=C(CSCc1ccccc1)N1CCN(c2ccc(Cl)cc2Cl)CC1 | 7100 | – | –
3 | CC1(c2ccc(Cl)cc2)CCN(C(=O)COCc2ccncc2)CC1 | 2100 | – | –
4 | O=C(COCc1ccccc1)N1CCN(c2ccc(F)cc2)CC1 | 1100 | 110 | –
5 | O=C(COCc1ccccc1)N1CCN(c2ccccc2)CC1 | 7100 | – | –
6 | O=C(COCc1ccncc1)N1CCN(c2cc(Cl)ccn2)CC1 | 4200 | 4 | –
7 | O=C(COCc1ccncc1)N1CCN(c2ccc(Cl)cc2)CC1 | 1300 | 17 | –
8 | O=C(COCc1ccncc1)N1CCN(c2ccc(F)cc2F)CC1 | 4600 | 22 | –
9 | O=C(COCc1ccccc1)N1CCN(c2cccc(Cl)c2)CC1 | 6700 | 310 | –
10 | O=C(COCc1ccccc1)N1CCN(c2ccccc2Cl)CC1 | 1100 | 540 | –
11 | O=C(CCCc1ccncc1)N1CCN(c2ccc(Cl)cc2Cl)CC1 | 5300 | – | –
12 | O=C(COCc1ccccc1)N1CCN(c2ccc(F)cc2F)CC1 | 300 | 580 | –
13 | O=C(COCc1ccncc1)N1CCC(F)(c2ccc(Cl)cc2)CC1 | 800 | 45 | –
14 | O=C(COCc1ccccc1)N1CCN(c2ccncc2)CC1 | > 25000 | – | –
15 | O=C(COCc1ccccc1)N1CCN(c2cc(Cl)ccn2)CC1 | 570 | 130 | –
16 | CN(CC(=O)N1CCN(c2ccc(Cl)cc2Cl)CC1)Cc1ccncc1 | > 25000 | – | –
17 | O=C(COCc1ccccc1)N1CCN(c2ccc(Cl)cc2)CC1 | 350 | 290 | –
18 | Clc1ccc(N2CCN(CCOCc3ccccc3)CC2)c(Cl)c1 | > 25000 | – | –
19 | O=C(CSc1ccccc1)N1CCN(c2ccc(Cl)cc2Cl)CC1 | > 25000 | – | –
20 | O=C(COCc1ccncc1)N1CCC(c2ccc(Cl)cc2)CC1 | 680 | 41 | –
21 | O=C(COCc1ccncc1)N1CCC(c2ccc(Cl)cc2Cl)CC1 | 390 | 96 | –
22 | O=C(CNCc1ccncc1)N1CCN(c2ccc(Cl)cc2Cl)CC1 | 8500 | – | –
23 | O=C(COCc1ccncc1)N1CCC(F)(c2ccc(F)cc2Cl)CC1 | 6600 | – | –
24 | C[C@@H](OCc1ccncc1)C(=O)N1CCC(c2ccc(Cl)cc2F)CC1 | > 25000 | – | –
25 | O=C(COCc1ccncc1)N1CCC(c2ccc(F)cc2Cl)CC1 | 370 | 56 | –
26 | Fc1ccc(C2CCN(C(=S)COCc3ccncc3)CC2)c(Cl)c1 | > 10600 | – | –

Second part, led by results:

Row | EC50 [1] [nM] | microsomal CLint [2] [µL/min/mg] | Compound | further results
27 | 18000 | 16 | O=C(COCc1ncccn1)N1CCN(c2ccc(Cl)cc2Cl)CC1 | –
28 | 1400 | 450 | O=C(COCc1ccccc1)N1CCN(c2ccc(Cl)cc2Cl)CC1 | –
29 | > 10300 | 80 | O=C(COCc1nccs1)N1CCN(c2ccc(Cl)cc2Cl)CC1 | –
30 | 5200 | 4 | O=C(COCc1cnccn1)N1CCN(c2ccc(Cl)cc2Cl)CC1 | –
31 | 310 | 94 | O=C(COCc1ccccn1)N1CCN(c2ccc(Cl)cc2Cl)CC1 | –
32 | 1090 | 210 | O=C(COCc1cccnc1)N1CCN(c2ccc(Cl)cc2Cl)CC1 | –
33 | 180 | 76 | O=C(COCc1ccncc1)N1CCN(c2ccc(Cl)cc2Cl)CC1 | –
34 | 290 | 62 | O=C(COCc1cscn1)N1CCN(c2ccc(Cl)cc2Cl)CC1 | –
35 | 600 | 38 | O=C(COCc1ccncc1)N1CCN(c2ccc(Cl)cc2F)CC1 | –
36 | 310 | 360 | O=C(COCc1cccs1)N1CCN(c2ccc(Cl)cc2Cl)CC1 | –
37 | 1280 | 73 | O=C(COCc1cncs1)N1CCN(c2ccc(Cl)cc2Cl)CC1 | –
38 | 2800 | 17 | O=C(COCc1ccncn1)N1CCN(c2ccc(Cl)cc2Cl)CC1 | –
39 | 240 | 68 | Cc1cc(Cl)ccc1N1CCN(C(=O)COCc2ccncc2)CC1 | –
40 | 270 | 530 | O=C(COCc1ccccc1)N1CCN(c2ccc(F)cc2Cl)CC1 | –
41 | 210 | 110 | N#Cc1ccc(COCC(=O)N2CCN(c3ccc(Cl)cc3Cl)CC2)s1 | –
